Measurements from ChEMBL document CHEMBL1255409, “In vitro activity of ceftaroline against 623 diverse strains of anaerobic bacteria” (2010).
Values after ≈ are worked out from the molar mass of the structure shown.

Legend:
Prevotella bergensis = test: Antimicrobial activity against Prevotella bergensis under anaerobic conditions after 44 hrs by CLSI-M11-47 protocol based agar dilution method; assay type: functional; conditions: Hallella bergensis
Procedure, shortened: (§1)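 Clinical isolates were stored at −70°C in 20% skim milk and identified phenotypically or by partial 16S rRNA sequencing. Each strain was subcultured twice from frozen stock. Cell paste from 48-h cultures was suspended in brucella broth to a 0.5 McFarland standard. About 10^5 CFU per spot were applied by Steers replicator to agar dilution plates prepared on the day of testing. Plates were incubated 44 h at 37°C in an anaerobic chamber. MIC was taken as the lowest concentration giving complete inhibition or marked reduction of growth versus the drug-free control.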

Anaerococcus murdochii = test: Antimicrobial activity against Anaerococcus murdochii under anaerobic conditions after 44 hrs by CLSI-M11-47 protocol based agar dilution method; assay type: functional
Procedure, shortened: (§2)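 Reference agar dilution per CLSI M11-A7 with plates made on test day. Clinical isolates were stored at −70°C in 20% skim milk, subcultured twice, and 48-h cell paste was suspended in brucella broth to 0.5 McFarland. About 10^5 CFU/spot was applied with a Steers replicator. Plates were incubated 44 h at 37°C anaerobically. MIC was the lowest concentration giving complete inhibition or marked growth reduction versus the drug-free control.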

Peptoniphilus lacrimalis = test: Antimicrobial activity against Peptoniphilus lacrimalis under anaerobic conditions after 44 hrs by CLSI-M11-47 protocol based agar dilution method; assay type: functional; procedure, shortened: as §1
[1] = tested on: Porphyromonas asaccharolytica; test: Antimicrobial activity against Porphyromonas asaccharolyticus under anaerobic conditions after 44 hrs by CLSI-M11-47 protocol based agar dilution method; assay type: functional; procedure, shortened: as §1
Collinsella aerofaciens = test: Antimicrobial activity against Colinsella aerofaciens under anaerobic conditions after 44 hrs by CLSI-M11-47 protocol based agar dilution method; assay type: functional; procedure, shortened: as §2
Anaerococcus tetradius = test: Antimicrobial activity against Anaerococcus tetradius under anaerobic conditions after 44 hrs by CLSI-M11-47 protocol based agar dilution method; assay type: functional; procedure, shortened: as §2
Clostridium tertium = test: Antimicrobial activity against Clostridium tertium under anaerobic conditions after 44 hrs by CLSI-M11-47 protocol based agar dilution method; assay type: functional; procedure, shortened: as §2
Clostridium hylemonae = test: Antimicrobial activity against Clostridium hylemonae under anaerobic conditions after 44 hrs by CLSI-M11-47 protocol based agar dilution method; assay type: functional; procedure, shortened: as §2
[2] = tested on: Actinomyces neuii subsp. anitratus; test: Antimicrobial activity against Actinomyces neuii subsp. anitratus under anaerobic conditions after 44 hrs by CLSI-M11-47 protocol based agar dilution method; assay type: functional, Winkia neuii subsp. anitrata; conditions: Winkia neuii; procedure, shortened: as §2
[3] = tested on: Bacteroides thetaiotaomicron; test: Antimicrobial activity against Bacteroides thetaiotaomicron under anaerobic conditions after 44 hrs by CLSI-M11-47 protocol based agar dilution method; assay type: functional; procedure, shortened: as §2
Prevotella nanceiensis = test: Antimicrobial activity against Prevotella nanceiensis under anaerobic conditions after 44 hrs by CLSI-M11-47 protocol based agar dilution method; assay type: functional; conditions: Hoylesella nanceiensis; procedure, shortened: as §1
Bacteroides uniformis = test: Antimicrobial activity against Bacteroides uniformis under anaerobic conditions after 44 hrs by CLSI-M11-47 protocol based agar dilution method; assay type: functional; procedure, shortened: as §2
[4] = tested on: Prevotella melaninogenica; test: Antimicrobial activity against Prevotella melaninogenica under anaerobic conditions after 44 hrs by CLSI-M11-47 protocol based agar dilution method; assay type: functional; procedure, shortened: as §1
Eubacterium cylindroides = test: Antimicrobial activity against Eubacterium cylindroides under anaerobic conditions after 44 hrs by CLSI-M11-47 protocol based agar dilution method; assay type: functional; conditions: Faecalitalea cylindroides; procedure, shortened: as §2
[5] = tested on: Lacticaseibacillus rhamnosus; test: Antimicrobial activity against Lactobacillus rhamnosus under anaerobic conditions after 44 hrs by CLSI-M11-47 protocol based agar dilution method; assay type: functional; procedure, shortened: as §1
Clostridium perfringens = test: Antimicrobial activity against Clostridium perfringens under anaerobic conditions after 44 hrs by CLSI-M11-47 protocol based agar dilution method; assay type: functional
Anaerococcus prevotii = test: Antimicrobial activity against Anaerococcus prevotii under anaerobic conditions after 44 hrs by CLSI-M11-47 protocol based agar dilution method; assay type: functional; procedure, shortened: as §2
Prevotella bivia = test: Antimicrobial activity against Prevotella bivia under anaerobic conditions after 44 hrs by CLSI-M11-47 protocol based agar dilution method; assay type: functional; procedure, shortened: as §1
[6] = tested on: Anaerococcus lactolyticus; test: Antimicrobial activity against Anaerococcus lactolyticus under anaerobic conditions after 44 hrs by CLSI-M11-47 protocol based agar dilution method; assay type: functional; procedure, shortened: as §2
Solobacterium moorei = test: Antimicrobial activity against Solobacterium moorei under anaerobic conditions after 44 hrs by CLSI-M11-47 protocol based agar dilution method; assay type: functional; procedure, shortened: as §1
Porphyromonas somerae = test: Antimicrobial activity against Porphyromonas somerae under anaerobic conditions after 44 hrs by CLSI-M11-47 protocol based agar dilution method; assay type: functional; procedure, shortened: as §1

Which results are given for `CCO/N=C(\C(=O)N[C@@H]1C(=O)N2C(C(=O)[O-])=C(Sc3nc(-c4cc[n+](C)cc4)cs3)CS[C@H]12)c1nsc(NP(=O)(O)O)n1` [CEFTAROLINE FOSAMIL]?
MIC50 (Prevotella bergensis): 2 mg/L (≈ 2.92 µM); MIC90 (Prevotella bergensis): 32 mg/L (≈ 46.7 µM); MIC50 (Anaerococcus murdochii): 0.06 mg/L (≈ 0.0876 µM); MIC90 (Anaerococcus murdochii): 1 mg/L (≈ 1.46 µM); MIC50 (Peptoniphilus lacrimalis): 0.06 mg/L (≈ 0.0876 µM); MIC90 (Peptoniphilus lacrimalis): 1 mg/L (≈ 1.46 µM); MIC50 [1]: 0.015 mg/L (≈ 0.0219 µM); MIC90 [1]: 0.03 mg/L (≈ 0.0438 µM); MIC50 (Collinsella aerofaciens): 0.125 mg/L (≈ 0.183 µM); MIC90 (Collinsella aerofaciens): 0.25 mg/L (≈ 0.365 µM); MIC50 (Anaerococcus tetradius): 0.03 mg/L (≈ 0.0438 µM); MIC90 (Anaerococcus tetradius): 0.125 mg/L (≈ 0.183 µM); MIC50 (Clostridium tertium): 0.5 mg/L (≈ 0.73 µM); MIC90 (Clostridium tertium): 16 mg/L (≈ 23.4 µM); MIC50 (Clostridium hylemonae): 0.5 mg/L (≈ 0.73 µM); MIC90 (Clostridium hylemonae): 16 mg/L (≈ 23.4 µM); MIC50 [2]: 0.015 mg/L (≈ 0.0219 µM); MIC90 [2]: 0.25 mg/L (≈ 0.365 µM); MIC50 [3]: 64 mg/L (≈ 93.5 µM); MIC90 [3]: > 64 mg/L; MIC50 (Prevotella nanceiensis): 2 mg/L (≈ 2.92 µM); MIC90 (Prevotella nanceiensis): 32 mg/L (≈ 46.7 µM); MIC50 (Bacteroides uniformis): 64 mg/L (≈ 93.5 µM); MIC90 (Bacteroides uniformis): > 64 mg/L; MIC50 [4]: 2 mg/L (≈ 2.92 µM); MIC90 [4]: 32 mg/L (≈ 46.7 µM); MIC50 (Eubacterium cylindroides): 0.125 mg/L (≈ 0.183 µM); MIC90 (Eubacterium cylindroides): 0.25 mg/L (≈ 0.365 µM); MIC50 [5]: 0.5 mg/L (≈ 0.73 µM); MIC90 [5]: 1 mg/L (≈ 1.46 µM); MIC50 (Clostridium perfringens): 0.125 mg/L (≈ 0.183 µM); MIC90 (Clostridium perfringens): 0.25 mg/L (≈ 0.365 µM); MIC50 (Anaerococcus prevotii): 0.03 mg/L (≈ 0.0438 µM); MIC90 (Anaerococcus prevotii): 0.125 mg/L (≈ 0.183 µM); MIC50 (Prevotella bivia): 2 mg/L (≈ 2.92 µM); MIC90 (Prevotella bivia): 64 mg/L (≈ 93.5 µM); MIC50 [6]: 0.06 mg/L (≈ 0.0876 µM); MIC90 [6]: 1 mg/L (≈ 1.46 µM); MIC50 (Solobacterium moorei): 0.125 mg/L (≈ 0.183 µM); MIC90 (Solobacterium moorei): 0.25 mg/L (≈ 0.365 µM); MIC50 (Porphyromonas somerae): 0.015 mg/L (≈ 0.0219 µM); MIC90 (Porphyromonas somerae): > 16 mg/L

`Cc1ncc([N+](=O)[O-])n1CCO` [METRONIDAZOLE] was tested. Which MIC50 (Prevotella bergensis) did it give?
The MIC50 was 0.5 mg/L (≈ 2.92 µM).

What about the MIC90 (Prevotella bergensis) of the same molecule?
Its MIC90 is 2 mg/L (≈ 11.7 µM).

And the MIC50 (Anaerococcus murdochii)?
Its MIC50 is 1 mg/L (≈ 5.84 µM).

What about the MIC90 (Anaerococcus murdochii) of the same molecule?
The MIC90 was 4 mg/L (≈ 23.4 µM).

What about the MIC50 (Peptoniphilus lacrimalis) of the same molecule?
The MIC50 was 1 mg/L (≈ 5.84 µM).

What about the MIC90 (Peptoniphilus lacrimalis) of the same molecule?
The MIC90 was 4 mg/L (≈ 23.4 µM).

And the MIC50 [1]?
Its MIC50 is 0.06 mg/L (≈ 0.351 µM).

What about the MIC90 [1] of the same molecule?
The MIC90 was 0.125 mg/L (≈ 0.73 µM).

And the MIC50 (Collinsella aerofaciens)?
Its MIC50 is 0.5 mg/L (≈ 2.92 µM).

And the MIC90 (Collinsella aerofaciens)?
Its MIC90 is 1 mg/L (≈ 5.84 µM).

What about the MIC50 (Anaerococcus tetradius) of the same molecule?
The MIC50 was 1 mg/L (≈ 5.84 µM).

What about the MIC90 (Anaerococcus tetradius) of the same molecule?
Its MIC90 is 2 mg/L (≈ 11.7 µM).

What about the MIC50 (Clostridium tertium) of the same molecule?
The MIC50 was 0.5 mg/L (≈ 2.92 µM).

What about the MIC90 (Clostridium tertium) of the same molecule?
The MIC90 was 4 mg/L (≈ 23.4 µM).

And the MIC50 (Clostridium hylemonae)?
The MIC50 was 0.5 mg/L (≈ 2.92 µM).

What about the MIC90 (Clostridium hylemonae) of the same molecule?
Its MIC90 is 4 mg/L (≈ 23.4 µM).

What about the MIC50 [2] of the same molecule?
Its MIC50 is over 32 mg/L.

What about the MIC90 [2] of the same molecule?
The MIC90 was over 32 mg/L.

What about the MIC50 [3] of the same molecule?
Its MIC50 is 1 mg/L (≈ 5.84 µM).

What about the MIC90 [3] of the same molecule?
The MIC90 was 1 mg/L (≈ 5.84 µM).

And the MIC50 (Prevotella nanceiensis)?
Its MIC50 is 0.5 mg/L (≈ 2.92 µM).

What about the MIC90 (Prevotella nanceiensis) of the same molecule?
Its MIC90 is 2 mg/L (≈ 11.7 µM).

And the MIC50 (Bacteroides uniformis)?
Its MIC50 is 1 mg/L (≈ 5.84 µM).

What about the MIC90 (Bacteroides uniformis) of the same molecule?
Its MIC90 is 2 mg/L (≈ 11.7 µM).

What about the MIC50 [4] of the same molecule?
The MIC50 was 0.5 mg/L (≈ 2.92 µM).

And the MIC90 [4]?
The MIC90 was 1 mg/L (≈ 5.84 µM).

What about the MIC50 (Eubacterium cylindroides) of the same molecule?
The MIC50 was 0.5 mg/L (≈ 2.92 µM).

What about the MIC90 (Eubacterium cylindroides) of the same molecule?
Its MIC90 is 1 mg/L (≈ 5.84 µM).

And the MIC50 [5]?
The MIC50 was over 64 mg/L.

What about the MIC90 [5] of the same molecule?
The MIC90 was over 64 mg/L.

And the MIC50 (Clostridium perfringens)?
The MIC50 was 2 mg/L (≈ 11.7 µM).

And the MIC90 (Clostridium perfringens)?
Its MIC90 is 4 mg/L (≈ 23.4 µM).

What about the MIC50 (Anaerococcus prevotii) of the same molecule?
Its MIC50 is 1 mg/L (≈ 5.84 µM).

And the MIC90 (Anaerococcus prevotii)?
Its MIC90 is 2 mg/L (≈ 11.7 µM).

And the MIC50 (Prevotella bivia)?
Its MIC50 is 1 mg/L (≈ 5.84 µM).

What about the MIC90 (Prevotella bivia) of the same molecule?
Its MIC90 is 2 mg/L (≈ 11.7 µM).

What about the MIC50 [6] of the same molecule?
Its MIC50 is 1 mg/L (≈ 5.84 µM).

What about the MIC90 [6] of the same molecule?
The MIC90 was 4 mg/L (≈ 23.4 µM).

What about the MIC50 (Solobacterium moorei) of the same molecule?
The MIC50 was 0.5 mg/L (≈ 2.92 µM).

And the MIC90 (Solobacterium moorei)?
Its MIC90 is 1 mg/L (≈ 5.84 µM).

And the MIC50 (Porphyromonas somerae)?
The MIC50 was 0.5 mg/L (≈ 2.92 µM).

And the MIC90 (Porphyromonas somerae)?
Its MIC90 is 0.5 mg/L (≈ 2.92 µM).
